# Results reported in ChEMBL document CHEMBL1221230, “Inhibition of eukaryotic translation elongation by cycloheximide and lactimidomycin” (Nat Chem Biol, 2010).
# The source made the active and inactive calls. No cut-off for these calls is given here. Numbered stars: 1 amine (or outer) side, 2 acyl side, 3 side chain; on linkers, the order of the positions; unused ones are H or OH. Bridge positions count the residues as written; N and C are the ends. Square brackets hold non-standard residues; d marks the D form. Peptide text beside a SMILES is read from it. I, II: the chains in the order shown. Actinocin(1to9) = Cc1c2oc3c(C)ccc(C(=O)[*:2])c3nc-2c(C(=O)[*:1])c(N)c1=O; NMeV = CN[C@H](C(=O)O)C(C)C; Sar = CNCC(=O)O
# What was measured:
# [1] = test system: HeLa; test: Inhibition of transcriptional activity in human HeLa cells assessed as [3H]uridine utilization after 2 hrs by scintillation counting; format: functional, cell-based
# In short: (§1)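 HeLa cells incubated 2 h with varying compound concentrations plus [³⁵S]cysteine/methionine (translation) or [³H]uridine (transcription). Protein synthesis: scintillation counting of TCA-precipitated protein on PVDF membrane. Transcription: scintillation counting of nucleic acids bound to GF/C glass fibre filter.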
# [2] = test system: MDA-MB-231; test: Antiproliferative activity against human MDA-MB-231 cells assessed as incorporation of [3H]thymidine in nuclear DNA at 2.5 uM after 24 hrs by scintillation counting; format: functional, cell-based
# In short: (§2)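 Each of three tumour cell lines incubated with compound at 2.5 μM for 24 h, then [³H]thymidine added to monitor DNA synthesis; initial proliferation screen.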
# [3] = test system: Jurkat; test: Antiproliferative activity against human Jurkat cells assessed as incorporation of [3H]thymidine in nuclear DNA at 2.5 uM after 24 hrs by scintillation counting; format: functional, cell-based; in short: as §2
# [4] = test system: HeLa; test: Antiproliferative activity against human HeLa cells assessed as incorporation of [3H]thymidine in nuclear DNA at 2.5 uM after 24 hrs by scintillation counting; format: functional, cell-based; in short: as §2
# [5] = test system: HeLa; test: Inhibition of protein synthesis in human HeLa cells assessed as [35S]cysteine/methionine utilization after 2 hrs by scintillation spectroscopy; format: functional, cell-based; in short: as §1
# [6] = test system: Saccharomyces cerevisiae; test: Antimicrobial activity against Saccharomyces cerevisiae BY686 expressing ribosomal protein cyh2 and harboring mutation in rpl28; format: functional, organism-based
# In short: (§3)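 Four isogenic S. cerevisiae strain pairs, each differing only by presence or absence of cyh2, exposed to varying compound concentrations; growth read by optical density; IC50 derived per strain, resistance as ratio between paired strains.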
# [7] = Binding affinity to 60S ribosome E-site by footprinting assay
# In short: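 DMS footprinting of salt-washed 80S ribosomes preincubated 5 min at room temperature with compound, DMS then 5 min at 37°C; rRNA primer extension with AMV reverse transcriptase and [α-³²P]TTP, sequencing gel. For K_D, 300 μl volume at 50 or 100 nM ribosomes titrated with increasing compound.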
# [8] = test system: Saccharomyces cerevisiae; test: Antimicrobial activity against Saccharomyces cerevisiae BY740 expressing ribosomal protein cyh2 and harboring mutation in rpl28; format: functional, organism-based; in short: as §3
# [9] = test system: Saccharomyces cerevisiae; test: Antimicrobial activity against Saccharomyces cerevisiae BY108; format: functional, organism-based; in short: as §3
# [10] = test system: Saccharomyces cerevisiae; test: Fold resistance, ratio of IC50 for Saccharomyces cerevisiae BY686 expressing ribosomal protein cyh2 and harboring mutation in rpl28 to IC50 Saccharomyces cerevisiae JB503; format: functional; in short: as §3
# [11] = test system: Saccharomyces cerevisiae; test: Antimicrobial activity against Saccharomyces cerevisiae JB503; format: functional, organism-based; in short: as §3
# [12] = biological target: T1, Elongation factor 1-alpha 1 (Homo sapiens) (UniProt P68104); test: Inhibition of eEF1A-mediated tRNA binding to ternary complex at 200 uM after 10 mins by filtration binding assay
# T1 sequence (whole entry): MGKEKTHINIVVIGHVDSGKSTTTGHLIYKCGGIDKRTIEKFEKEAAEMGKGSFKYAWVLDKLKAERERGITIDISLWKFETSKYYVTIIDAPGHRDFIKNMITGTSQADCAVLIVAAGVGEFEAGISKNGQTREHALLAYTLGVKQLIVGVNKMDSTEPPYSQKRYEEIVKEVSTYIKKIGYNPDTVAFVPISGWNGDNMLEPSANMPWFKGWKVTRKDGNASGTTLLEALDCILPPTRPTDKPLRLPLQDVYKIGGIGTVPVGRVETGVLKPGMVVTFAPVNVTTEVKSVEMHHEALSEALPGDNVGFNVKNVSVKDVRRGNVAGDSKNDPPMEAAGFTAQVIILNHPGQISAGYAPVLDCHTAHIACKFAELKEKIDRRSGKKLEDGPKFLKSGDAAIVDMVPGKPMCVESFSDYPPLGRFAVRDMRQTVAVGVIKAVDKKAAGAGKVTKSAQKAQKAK
# In short: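 Ribosomes (89 pmol) in 20 mM HEPES pH 7.4, 100 mM KCl, 10 mM MgCl₂, 1 mM DTT with 200 ng poly(U), 2.2 μg eEF1A, 150 μM GDPNP and 200 μM compound, before 10 pmol [¹⁴C]Phe-tRNA^Phe added; 10 min at 37°C; nitrocellulose filtration, scintillation counting.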
# [13] = test system: HEK-293T; test: Effect on polyribosome profiling in human HEK293T cells assessed as depletion of polysomes at 50 uM after 30 mins by spectrophotometry; format: functional, cell-based
# In short: (§4)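 HEK 293T cells treated 30 min with compound, then lysed; lysates centrifuged through 15–45% sucrose gradient to give polysome profiles.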
# [14] = Inhibition of [32P]deacetylated phe-tRNA binding to 60S ribosome E-site by footprinting assay
# [15] = species: Oryctolagus cuniculus; test: Inhibition of translational activity in rabbit reticulocyte assessed as occurrence of ribosomal arrest at start codon at 10 mM by toeprinting assay; format: functional
# In short: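 Labelled rabbit β-globin mRNA incubated in rabbit reticulocyte lysate with inhibitor; mixture centrifuged through sucrose gradient, 80S fractions taken to isolate stalled ribosomes; primer extended by AMV reverse transcriptase toward stalled ribosome to map arrest site.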
# [16] = test system: Saccharomyces cerevisiae; test: Antimicrobial activity against Saccharomyces cerevisiae BY724 expressing ribosomal protein cyh2 and harboring mutation in rpl28; format: functional, organism-based; in short: as §3
# [17] = Effect on polyribosome profiling assessed as accumulation of 80S ribosomes after 15 mins by scintillation spectroscopy; format: functional
# In short: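 Capped [³²P]-labelled rabbit β-globin RNA incubated in rabbit reticulocyte lysate with compound for 15 min, then centrifuged through 10–35% sucrose gradient.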
# [18] = biological target: Elongation factor 2 (Homo sapiens) (UniProt P13639); test: Inhibition of eEF2-mediated tRNA translocation assessed as induction of dipeptide accumulation by TLC
# [19] = biological target: Elongation factor 2 (Homo sapiens) (UniProt P13639); test: Inhibition of eEF2-mediated tRNA translocation assessed as inhibition of phenylalanyl puromycin formation
# In short: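 Set up as eEF1A binding assay but with GTP; 5 min at 37°C, compound added to 200 μM final, 5 min at room temperature, then eEF2, puromycin and GTP added; 10 min at 37°C; ethyl acetate-extractable phenylalanyl-puromycin counted by scintillation.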
# [20] = test system: Saccharomyces cerevisiae; test: Antimicrobial activity against Saccharomyces cerevisiae J47alpha; format: functional, organism-based; in short: as §3
# [21] = test system: Saccharomyces cerevisiae; test: Antimicrobial activity against Saccharomyces cerevisiae JB281; format: functional, organism-based; in short: as §3
# [22] = test system: HEK-293T; test: Effect on polyribosome profiling in human HEK293T cells assessed as accumulation of 80S ribosomes at 100 uM after 30 mins by spectrophotometry; format: functional, cell-based; in short: as §4
# [23] = test system: Saccharomyces cerevisiae; test: Fold resistance, ratio of IC50 for Saccharomyces cerevisiae BY724 expressing ribosomal protein cyh2 and harboring mutation in rpl28 to IC50 for Saccharomyces cerevisiae BY108; format: functional; in short: as §3
# [24] = biological target: Elongation factor 2 (Homo sapiens) (UniProt P13639); test: Inhibition of eEF2-mediated tRNA translocation assessed as decrease in tripeptide (Met-Phe-Phe) formation by TLC
# [25] = test system: Saccharomyces cerevisiae; test: Antimicrobial activity against Saccharomyces cerevisiae J407alpha expressing ribosomal protein cyh2 and harboring mutation in rpl28; format: functional, organism-based; in short: as §3
# [26] = test system: HEK-293T; test: Effect on polyribosome profiling in human HEK293T cells assessed as depletion of polysomes at 100 uM after 30 mins by spectrophotometry; format: functional, cell-based; in short: as §4
# [27] = test system: Saccharomyces cerevisiae; test: Fold resistance, ratio of IC50 Saccharomyces cerevisiae J407alpha expressing ribosomal protein cyh2 and harboring mutation in rpl28 to IC50 for Saccharomyces cerevisiae J47alpha; format: functional; in short: as §3
# [28] = test system: Saccharomyces cerevisiae; test: Fold resistance, ratio of IC50 for Saccharomyces cerevisiae BY740 expressing ribosomal protein cyh2 and harboring mutation in rpl28 to IC50 for Saccharomyces cerevisiae […]; format: functional; in short: as §3
# [29] = Effect on peptidyl transfer assessed as [35S]methionyl-puromycin formation by TLC
# [30] = Inhibition of elF4A-mediated renilla luciferase translational activity at 100 to 200 nM in presence of HCV IRES element
# [31] = Inhibition of elF4A-mediated renilla luciferase translational activity at 200 to 2000 nM in presence of HCV IRES element
compound,measurement,setting,value
CO[C@H]1/C=C/CC/C=C/C(=O)O[C@@H](/C(C)=C/[C@H](C)C(=O)/C=C/CC2CC(=O)NC(=O)C2)[C@@H](C)[C@@H]1O [DIDEHYDRO ISOMIGRASTATIN],IC50,[1],> 10000 nM
same,Activity,[2],inactive
same,Activity,[3],inactive
same,Activity,[4],inactive
same,IC50,[5],1910 nM
"Cc1c2oc3c(C)ccc(C(=O)N[C@@H]4C(=O)N[C@H](C(C)C)C(=O)N5CCC[C@H]5C(=O)N(C)CC(=O)N(C)[C@@H](C(C)C)C(=O)O[C@@H]4C)c3nc-2c(C(=O)N[C@@H]2C(=O)N[C@H](C(C)C)C(=O)N3CCC[C@H]3C(=O)N(C)CC(=O)N(C)[C@@H](C(C)C)C(=O)O[C@@H]2C)c(N)c1=O [DACTINOMYCIN] (I: T[dV]P[Sar][NMeV] / II: T[dV]P[Sar][NMeV]; ester I:1-I:C, II:1-II:C; linker I:N-II:N via Actinocin(1to9))",IC50,[1],262 nM
same,IC50,[5],520 nM
same,inhibition,[5],Dose-dependent effect
C[C@@H]1C[C@@H]([C@H](O)CC2CC(=O)NC(=O)C2)C(=O)[C@@H](C)C1 [CYCLOHEXIMIDE],IC50,[6],7420 nM
same,Activity,[7],Dose-dependent effect
same,Kd,[7],15000 nM
same,IC50,[8],17300 nM
same,IC50,[9],675 nM
same,Ratio IC50,[10],232.4
same,IC50,[11],32 nM
same,IC50,[1],2880 nM
same,inhibition,[12],inactive
same,Activity,[13],Active
same,inhibition,[14],inactive
same,inhibition,[15],inactive
same,IC50,[16],52100 nM
same,Activity,[17],Active
same,inhibition,[18],Active
same,inhibition,[19],Active
same,IC50,[20],88 nM
same,IC50,[21],227 nM
same,Activity,[22],inactive
same,Ratio IC50,[23],77
same,inhibition,[24],Active
same,IC50,[25],20500 nM
same,Activity,[26],inactive
same,IC50,[5],532 nM
same,inhibition,[5],Dose-dependent effect
same,Ratio IC50,[27],232.2
same,Ratio IC50,[28],76.3
CO[C@@H](/C=C/CC/C=C/C(=O)O)[C@@H](O)[C@H](C)[C@@H](O)/C(C)=C/[C@H](C)C(=O)CCCC1CC(=O)NC(=O)C1,Activity,[2],inactive
same,Activity,[3],inactive
same,Activity,[4],inactive
same,inhibition,[5],inactive
CSC[S@@+]([O-])CC(CO)NC(=O)/C=C/c1c(C)[nH]c(=O)[nH]c1=O (stereo not given in full),Activity,[29],Active
C/C(=C\[C@H](C)C(=O)C[C@H](O)CC1CC(=O)NC(=O)C1)[C@@H]1OC(=O)CCCC/C=C/C=C\[C@@H]1C [2H LACTIMIDOMYCIN K],IC50,[1],> 10000 nM
same,Activity,[2],inactive
same,Activity,[3],inactive
same,Activity,[4],inactive
same,IC50,[5],98.5 nM
CO[C@H]1/C=C/CC/C=C/C(=O)O[C@H]([C@H](C)C(=O)CCCC2CC(=O)NC(=O)C2)/C(C)=C\[C@@H](C)[C@@H]1O,Activity,[2],inactive
same,Activity,[3],inactive
same,Activity,[4],inactive
same,inhibition,[5],inactive
CO[C@H]1/C=C/CC/C=C/C(=O)O[C@@H](/C(C)=C/[C@H](C)C(=O)CCCC2CC(=O)NC(=O)C2)[C@@H](C)[C@@H]1O [ISOMIGRASTATIN],IC50,[1],> 10000 nM
same,Activity,[2],inactive
same,Activity,[3],inactive
same,Activity,[4],inactive
same,IC50,[5],624 nM
same,inhibition,[5],Dose-dependent effect
CC(/C=C/C(C)=C/[C@@H]1Cc2nc(cs2)[C@@H](C)C[C@@H](N)CC(=O)O[C@@H](C)C/C(C)=C/C=C\C(=O)O1)=C\CN(C)C,inhibition,[30],Active
same,inhibition,[31],Active
CO[C@@H](/C=C/CC/C=C/C(=O)O)[C@@H](O)[C@H](C)/C=C(\C)[C@H](O)[C@H](C)C(=O)CCCC1CC(=O)NC(=O)C1,Activity,[2],inactive
same,Activity,[3],inactive
same,Activity,[4],inactive
